Test results reported in ChEMBL document CHEMBL4627266, “Design and biological evaluation of a novel type of potential multi-targeting antimicrobial sulfanilamide hybrids in combination of pyrimidine and azoles” (Bioorg Med Chem Lett, 2020).
In brackets after ≈: the same amount, converted by molar mass. Activity calls are given as the source filed them. The rule behind the calls is not given here.

What was measured:
Staphylococcus aureus [1] = test: Antibacterial activity against Staphylococcus aureus ATCC 25923 by two fold serial microbroth dilution method; format: functional
Summary of the method: (§1)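 Two-fold serial dilution in microdilution plates (micro broth dilution) following CLSI. Panel includes clinical drug-resistant isolates and ATCC reference strains. Clinical drugs were run as positive controls.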

Escherichia coli [2] = test: Antibacterial activity against Escherichia coli ATCC 25922 by two fold serial microbroth dilution method; format: functional; summary of the method: as §1
Enterococcus faecalis [3] = test: Antibacterial activity against Enterococcus faecalis by two fold serial microbroth dilution method; format: functional; summary of the method: as §1
Pseudomonas aeruginosa [4] = test: Antibacterial activity against Pseudomonas aeruginosa ATCC 27853 by two fold serial microbroth dilution method; format: functional; summary of the method: as §1
Klebsiella pneumoniae = test: Antibacterial activity against Klebsiella pneumoniae by two fold serial microbroth dilution method; format: functional; summary of the method: as §1
Staphylococcus aureus [5] = test: Antibacterial activity against methicillin-resistant Staphylococcus aureus by two fold serial microbroth dilution method; format: functional
Summary of the method: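 Two-fold serial microbroth dilution in microdilution plates, run per CLSI, with clinical antibacterial drugs as positive controls. The MRSA strain was a drug-resistant clinical isolate from infected patients. MIC (μg/mL) was read as the lowest concentration giving complete inhibition of visible bacterial growth.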

Pseudomonas aeruginosa [6] = test: Antibacterial activity against Pseudomonas aeruginosa by two fold serial microbroth dilution method; format: functional; summary of the method: as §1
Staphylococcus aureus [7] = test: Antibacterial activity against Staphylococcus aureus by two fold serial microbroth dilution method; format: functional; summary of the method: as §1
Acinetobacter baumannii = test: Antibacterial activity against Acinetobacter baumannii by two fold serial microbroth dilution method; format: functional; summary of the method: as §1
Staphylococcus aureus [8] = test: Antibacterial activity against Staphylococcus aureus ATCC 29213 by two fold serial microbroth dilution method; format: functional; summary of the method: as §1
Escherichia coli [9] = test: Antibacterial activity against Escherichia coli by two fold serial microbroth dilution method; format: functional; summary of the method: as §1
Aspergillus fumigatus = test: Antifungal activity against Aspergillus fumigatus by two fold serial microbroth dilution method; format: functional
Summary of the method: (§2)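 Antifungal MIC by two-fold serial dilution following CLSI, with a clinical drug as positive control. Panel includes clinical drug-resistant fungal isolates.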

Candida tropicalis = test: Antifungal activity against Candida tropicalis by two fold serial microbroth dilution method; format: functional; summary of the method: as §2
Candida albicans [10] = test: Antifungal activity against Candida albicans by two fold serial microbroth dilution method; format: functional; summary of the method: as §2
Candida albicans [11] = test: Antifungal activity against Candida albicans ATCC 90023 by two fold serial microbroth dilution method; format: functional; summary of the method: as §2
Enterococcus faecalis [12] = test: Antibacterial activity against Enterococcus faecalis measured after 16 passages by microbroth dilution method; format: functional, organism-based
[13] = Cytotoxicity against human A549 cells assessed as cell viability at 64 ug/ml incubated for 24 hrs by MTT assay relative to control; format: cell-based; settings: read-out: Activity
Summary of the method: (§3)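 A549 lung cancer cells and BEAS-2B normal lung epithelial cells were exposed to the compound at a range of concentrations up to 64 μg/mL for 24 h. Viability was read by colorimetric MTT cell proliferation assay. Doxorubicin at 0.5 µM served as positive control.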

[14] = Cytotoxicity against human BEAS2B cells assessed as cell viability at 64 ug/ml incubated for 24 hrs by MTT assay relative to control; format: cell-based; settings: BEAS-2B cells, read-out: Activity; summary of the method: as §3
Enterococcus faecalis [15] = test: Bactericidal activity against Enterococcus faecalis assessed as log10 reduction in CFU at MIC to 6XMIC by time kill kinetics analysis; format: functional
Summary of the method: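 E. faecalis was exposed to the compound at MIC and 6 × MIC. Viable counts (log CFU/mL) were followed over time.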

Enterococcus faecalis [16] = test: Induction of cell membrane permeabilization in Enterococcus faecalis at 12XMIC measured after 60 mins by PI staining based fluorescence assay; format: organism-based
Summary of the method: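 E. faecalis cells were treated with the compound at 12 × MIC in the presence of propidium iodide, which enters only compromised cells and fluoresces on binding dsDNA. Fluorescence at 617 nm was followed over time, to about 120 min.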

DNA [17] = test: Binding affinity to Enterococcus faecalis DNA assessed as increase in absorption peak at 460 nm by neutral red dye based absorption spectral assay; format: nucleic-acid assay
DNA [18] = test: Binding affinity to Enterococcus faecalis DNA assessed as decrease in maximum absorption of DNA-NR complex at 530 nm by neutral red dye based absorption spectral assay; format: nucleic-acid assay
Albumin = Albumin (Homo sapiens, UniProt P02768); test: Binding affinity to HSA by UV-visible spectrophotometric method; format: ADME; settings: isolated protein
DNA [19] = test: Binding affinity to Enterococcus faecalis DNA assessed as hyperchromic effect by UV-visible spectrophotometric method; format: nucleic-acid assay
DNA [20] = test: Binding affinity to Enterococcus faecalis DNA assessed as blue shift by UV-visible spectrophotometric method; format: nucleic-acid assay

Albumin, sequence (P02768 whole entry): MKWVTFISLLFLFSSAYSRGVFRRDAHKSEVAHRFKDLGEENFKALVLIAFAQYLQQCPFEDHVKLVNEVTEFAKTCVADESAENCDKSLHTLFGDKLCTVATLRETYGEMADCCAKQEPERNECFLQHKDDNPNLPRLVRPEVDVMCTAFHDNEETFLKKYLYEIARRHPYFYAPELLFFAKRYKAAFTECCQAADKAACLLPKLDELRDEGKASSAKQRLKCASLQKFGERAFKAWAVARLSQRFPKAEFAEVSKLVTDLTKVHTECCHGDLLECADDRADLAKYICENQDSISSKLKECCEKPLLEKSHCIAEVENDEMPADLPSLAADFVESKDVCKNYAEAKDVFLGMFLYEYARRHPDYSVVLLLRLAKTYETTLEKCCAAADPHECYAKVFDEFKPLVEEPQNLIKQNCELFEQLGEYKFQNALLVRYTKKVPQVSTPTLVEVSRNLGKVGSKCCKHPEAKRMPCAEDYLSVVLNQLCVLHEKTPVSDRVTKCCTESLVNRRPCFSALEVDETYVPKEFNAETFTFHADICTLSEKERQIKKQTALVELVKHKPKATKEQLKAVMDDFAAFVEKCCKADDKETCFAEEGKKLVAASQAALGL

| Structure (SMILES) | MIC (Staphylococcus aureus [1]) | MIC (Escherichia coli [2]) | MIC (Enterococcus faecalis [3]) | MIC (Pseudomonas aeruginosa [4]) | MIC (Klebsiella pneumoniae) | MIC (Staphylococcus aureus [5]) | MIC (Pseudomonas aeruginosa [6]) | MIC (Staphylococcus aureus [7]) | MIC (Acinetobacter baumannii) | MIC (Staphylococcus aureus [8]) | MIC (Escherichia coli [9]) | MIC (Candida albicans [10]) | also measured |
| --- | --- | --- | --- | --- | --- | --- | --- | --- | --- | --- | --- | --- | --- |
| Nc1ccc(S(=O)(=O)Nc2nccc(-n3cnc4ccccc43)n2)cc1 | 512 µg/mL (≈ 1400 µM) | 256 µg/mL (≈ 699 µM) | 256 µg/mL (≈ 699 µM) | 256 µg/mL (≈ 699 µM) | 256 µg/mL (≈ 699 µM) | 8 µg/mL (≈ 21.8 µM) | 512 µg/mL (≈ 1400 µM) | 256 µg/mL (≈ 699 µM) | 512 µg/mL (≈ 1400 µM) | 256 µg/mL (≈ 699 µM) | 128 µg/mL (≈ 349 µM) |  |  |
| Nc1ccc(S(=O)(=O)Nc2nccc(-n3ccc4cc([N+](=O)[O-])ccc43)n2)cc1 | 4 µg/mL (≈ 9.75 µM) | 128 µg/mL (≈ 312 µM) | 8 µg/mL (≈ 19.5 µM) | 8 µg/mL (≈ 19.5 µM) | 32 µg/mL (≈ 78 µM) | 16 µg/mL (≈ 39 µM) | 16 µg/mL (≈ 39 µM) | 32 µg/mL (≈ 78 µM) | 128 µg/mL (≈ 312 µM) | 64 µg/mL (≈ 156 µM) | 8 µg/mL (≈ 19.5 µM) | 2 to 8 µg/mL (≈ 4.87 to 19.5 µM) | MIC (Aspergillus fumigatus): 2 to 8 µg/mL (≈ 4.87 to 19.5 µM); MIC (Candida tropicalis): 2 to 8 µg/mL (≈ 4.87 to 19.5 µM) |
| Nc1ccc(S(=O)(=O)Nc2nccc(-n3cncn3)n2)cc1 | 256 µg/mL (≈ 807 µM) | 256 µg/mL (≈ 807 µM) | 256 µg/mL (≈ 807 µM) | 32 µg/mL (≈ 101 µM) | 32 µg/mL (≈ 101 µM) | 128 µg/mL (≈ 403 µM) | 4 µg/mL (≈ 12.6 µM) | 512 µg/mL (≈ 1610 µM) | 128 µg/mL (≈ 403 µM) | 64 µg/mL (≈ 202 µM) | 128 µg/mL (≈ 403 µM) | 8 µg/mL (≈ 25.2 µM) |  |
| CCCc1nccn1-c1ccnc(NS(=O)(=O)c2ccc(N)cc2)n1 | 64 µg/mL (≈ 179 µM) | 128 µg/mL (≈ 357 µM) | 64 µg/mL (≈ 179 µM) | 128 µg/mL (≈ 357 µM) | 64 µg/mL (≈ 179 µM) | 16 µg/mL (≈ 44.6 µM) | 128 µg/mL (≈ 357 µM) | 8 µg/mL (≈ 22.3 µM) | 32 µg/mL (≈ 89.3 µM) | 8 µg/mL (≈ 22.3 µM) | 16 µg/mL (≈ 44.6 µM) |  | MIC (Candida albicans [11]): 4 µg/mL (≈ 11.2 µM) |
| Nc1ccc(S(=O)(=O)Nc2nccc(-n3ccc4ccccc43)n2)cc1 | 4 µg/mL (≈ 10.9 µM) | 32 µg/mL (≈ 87.6 µM) | 1 µg/mL (≈ 2.74 µM) | 1 µg/mL (≈ 2.74 µM) | 32 µg/mL (≈ 87.6 µM) | 2 µg/mL (≈ 5.47 µM) | 8 µg/mL (≈ 21.9 µM) | 32 µg/mL (≈ 87.6 µM) |  | 8 µg/mL (≈ 21.9 µM) | 32 µg/mL (≈ 87.6 µM) | 2 to 8 µg/mL (≈ 5.47 to 21.9 µM) | Activity (Enterococcus faecalis [12]): Active; MIC (Aspergillus fumigatus): 2 to 8 µg/mL (≈ 5.47 to 21.9 µM); viability at 24 h, 64 ug/ml [13]: 70%; viability at 24 h, 64 ug/ml [14]: 70%; Activity (Enterococcus faecalis [15]): >3 log10CFU/ml; Activity (Enterococcus faecalis [16]): Active; Activity (DNA [17]): Active; Activity (DNA [18]): Active; Activity (Albumin): Active; MIC (Candida tropicalis): 2 to 8 µg/mL (≈ 5.47 to 21.9 µM); Activity (DNA [19]): Active; Activity (DNA [20]): Active |
| Cc1nccn1-c1ccnc(NS(=O)(=O)c2ccc(N)cc2)n1 | 256 µg/mL (≈ 775 µM) | 256 µg/mL (≈ 775 µM) | 128 µg/mL (≈ 387 µM) | 256 µg/mL (≈ 775 µM) | 512 µg/mL (≈ 1550 µM) | 128 µg/mL (≈ 387 µM) | 128 µg/mL (≈ 387 µM) | 256 µg/mL (≈ 775 µM) | 256 µg/mL (≈ 775 µM) | 256 µg/mL (≈ 775 µM) | 128 µg/mL (≈ 387 µM) |  |  |
| Nc1ccc(S(=O)(=O)Nc2nccc(-n3ccnc3)n2)cc1 | 256 µg/mL (≈ 809 µM) | 256 µg/mL (≈ 809 µM) | 128 µg/mL (≈ 405 µM) | 256 µg/mL (≈ 809 µM) | 256 µg/mL (≈ 809 µM) | 32 µg/mL (≈ 101 µM) | 128 µg/mL (≈ 405 µM) | 128 µg/mL (≈ 405 µM) | 64 µg/mL (≈ 202 µM) | 128 µg/mL (≈ 405 µM) | 256 µg/mL (≈ 809 µM) |  |  |
